One data set relates to Mus musculus. The data set can be described thus: Antiangiogenic activity in Matrigel plug angiogenic BALB/c mouse assessed as reduction in blood vessel formation at 20 mg/kg, sc measured after 10 days by Matrigel plug assay. The format is functional, organism-based. Put shortly:
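Balb/c mice, 5 weeks old, were injected subcutaneously with 750 µL of a 2:1 mix of growth factor-reduced Matrigel and compound (10 or 20 mg/kg) or vehicle. Plugs were harvested after 10 days and the subcutaneous vessels photographed.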

The test system of another data set is HeLa. The data set can be described thus: Induction of apoptosis in human HeLa cells assessed as increase in early apoptotic cells at 20 to 40 nM incubated for 48 hrs by annexin V FITC and propidium iodide staining based flow cytometry. The data set is classed as functional, cell-based. Put shortly: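 Cells were treated for 48 h, stained with FITC Annexin V and PI, and analyzed by flow cytometry to count early and late apoptotic cells.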

In data set [1] the target is [Pyruvate dehydrogenase (acetyl-transferring)] kinase isozyme 2, mitochondrial (Homo sapiens) (UniProt Q15119). Briefly: Inhibition of recombinant human PDHK2 at 1 uM incubated for 40 mins in presence of [gamma-33P]-ATP by scintillation counting method relative to control. Put shortly: (§1)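 Tested at a single 1 uM in an outsourced commercial kinase-profiling panel, read as percent inhibition. Each value is the mean of two independent experiments.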

The target of data set [2] is Protein kinase C theta type (Homo sapiens) (UniProt Q04759). Briefly: Inhibition of recombinant human full length PKCtheta at 1 uM using histone H1 as substrate incubated for 40 mins in presence of [gamma-33P]-ATP by scintillation counting method relative to control.
Data set [3] deals with Dual specificity protein kinase TTK (Homo sapiens) (UniProt P33981). The data set can be described thus: Inhibition of recombinant human full length TTK at 1 uM using MBP as substrate incubated for 40 mins in presence of [gamma-33P]-ATP by scintillation counting method relative to control.
Dual specificity protein kinase TTK (Homo sapiens), sequence (P33981 whole entry): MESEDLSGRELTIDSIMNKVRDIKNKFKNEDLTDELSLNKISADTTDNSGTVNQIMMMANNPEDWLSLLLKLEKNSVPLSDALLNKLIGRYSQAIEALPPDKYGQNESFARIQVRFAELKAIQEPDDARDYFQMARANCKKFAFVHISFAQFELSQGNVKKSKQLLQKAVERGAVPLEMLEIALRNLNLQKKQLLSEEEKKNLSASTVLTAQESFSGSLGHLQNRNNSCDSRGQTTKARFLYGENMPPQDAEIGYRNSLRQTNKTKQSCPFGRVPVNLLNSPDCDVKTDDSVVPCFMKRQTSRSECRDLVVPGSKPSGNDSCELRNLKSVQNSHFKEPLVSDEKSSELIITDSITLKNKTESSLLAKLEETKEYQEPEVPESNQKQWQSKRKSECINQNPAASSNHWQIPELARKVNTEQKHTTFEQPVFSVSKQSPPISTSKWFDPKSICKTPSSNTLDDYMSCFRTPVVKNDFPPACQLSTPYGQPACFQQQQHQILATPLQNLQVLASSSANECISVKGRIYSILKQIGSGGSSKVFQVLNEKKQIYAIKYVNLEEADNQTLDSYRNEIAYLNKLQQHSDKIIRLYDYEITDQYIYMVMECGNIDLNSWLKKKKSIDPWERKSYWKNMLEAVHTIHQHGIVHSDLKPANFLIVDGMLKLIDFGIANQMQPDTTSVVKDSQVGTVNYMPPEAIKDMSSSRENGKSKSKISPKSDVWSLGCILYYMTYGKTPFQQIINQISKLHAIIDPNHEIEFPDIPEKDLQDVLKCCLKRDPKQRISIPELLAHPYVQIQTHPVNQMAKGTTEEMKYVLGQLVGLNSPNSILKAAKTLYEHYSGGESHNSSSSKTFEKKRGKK
Data set [4] addresses Aurora kinase A (Homo sapiens) (UniProt O14965). The data set can be described thus: Inhibition of recombinant full length human Aurora A at 1 uM using LRRASLG as substrate incubated for 40 mins in presence of [gamma-33P]-ATP by scintillation counting method relative to control. Put shortly:
(§2)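 Kinase panel profiling at 1 μM performed by Eurofins KinaseProfiler; percent inhibition reported as mean of two independent experiments.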

Data set [5] concerns the target Tyrosine-protein kinase HCK (Homo sapiens) (UniProt P08631). The data set can be described thus: Inhibition of recombinant human HCK (230 to 497 residues) at 1 uM using GGMEDIYFEFMGGKKK as substrate incubated for 40 mins in presence of [gamma-33P]-ATP by scintillation counting method relative to control.
Data set [6] has as its target Dual specificity mitogen-activated protein kinase kinase 7 (Homo sapiens) (UniProt O14733). Briefly: Inhibition of recombinant human MKK7beta (2 to end residues) at 1 uM using unactive JNK1a1 as substrate incubated for 40 mins in presence of [gamma-33P]-ATP by scintillation counting method relative to control.
Data set [7] concerns SiHa. The data set can be described thus: Antitumor activity against human SiHa cells xenografted in NOD/SCID BALB/c mouse assessed as tumor growth inhibition at 10 to 40 mg/kg, po administered for 21 days. The format is functional, organism-based.
For data set [8], the system named is SiHa. Briefly: Antiproliferative activity against human SiHa cells assessed as reduction in cell viability at 40 to 80 nM incubated for 48 hrs by EdU staining based laser scanning confocal microscopy. The data set is classed as functional. In short, it runs like this: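 Cells, 5×10^4, were seeded in 24-well plates and treated for 48 h. They were then labeled using an EdU Apollo 488 imaging kit with Hoechst 33342 nuclear stain and imaged by laser scanning confocal microscopy. Percent EdU-positive cells = EdU-positive/Hoechst-stained × 100%.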

Data set [9] addresses Proto-oncogene tyrosine-protein kinase receptor Ret (Homo sapiens) (UniProt P07949). The data set can be described thus: Inhibition of recombinant human RET (658 to end residues) at 1 uM using KKKSPGEYVNIEFG as substrate incubated for 40 mins in presence of [gamma-33P]-ATP by scintillation counting method relative to control.
Data set [10] can be described thus: AUC (0 to infinity) in Sprague-Dawley rat at 10 mg/kg, iv by HPLC-MS analysis. The format is ADME, organism-based. Also on record: dose 10 mg/kg, route intravenous, time infinity. The following applies: in vivo. In short, it runs like this: (§3)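 Rats fitted with jugular vein catheters for serial blood sampling. Compound dissolved in saline with 5% (v/v) DMSO and given as a single 10 mg/kg dose iv or po after an overnight fast, n = 5 per group. Plasma isolated at once and measured by HPLC with tandem MS detection. Parameters derived by noncompartmental fitting.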

Data set [11] deals with SiHa. Briefly: Induction of cell cycle arrest in human SiHa cells assessed as decrease in cell accumulation in S phase at 40 to 80 nM incubated for 36 hrs by propidium iodide staining based flow cytometry. The format is functional. Put shortly: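 Cells were treated with graded concentrations for 36 h, then fixed overnight in 70% ice-cold ethanol at 4°C and resuspended in PBS. Staining used 50 µg/ml PI plus 5 µg/ml RNase at 37°C for 30 min. DNA content was analysed by FACS to give G0/G1, S and G2/M fractions.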

Data set [12] concerns the target Rhodopsin kinase GRK1 (Homo sapiens) (UniProt Q15835). The data set can be described thus: Inhibition of recombinant human full length GRK1 at 1 uM using KKKKERLLDDRHDSGLDSMKDEE as substrate incubated for 40 mins in presence of [gamma-33P]-ATP by scintillation counting method relative to control.
In data set [13] the target is Calcium/calmodulin-dependent protein kinase type 1 (Homo sapiens) (UniProt Q14012). Briefly: Inhibition of recombinant human CAMKIalpha (2 to end residues) at 1 uM using […] as substrate incubated for 40 mins in presence of [gamma-33P]-ATP by scintillation counting method relative to control. In short, it runs like this:
as §1

Data set [14] has as its target Serine/threonine-protein kinase BRSK2 (Homo sapiens) (UniProt Q8IWQ3). Briefly: Inhibition of recombinant human BRSK2 (2 to end residues) at 1 uM using KKLNRTLSFAEPG as substrate incubated for 40 mins in presence of [gamma-33P]-ATP by scintillation counting method relative to control. Put shortly:
as §2

The nature of data set [15]: Cmax in Sprague-Dawley rat at 10 mg/kg, po by HPLC-MS analysis. The format is ADME, organism-based. Further details: dose 10 mg/kg, route oral. The following applies: in vivo. In short, it runs like this: as §3
The nature of data set [16]: Toxicity in BALB/c mouse assessed as effect on blood parameter by measuring MCV at 40 mg/kg, po administered once two days for 4 times by hematology analyzer. The following applies: in vivo.
Data set [17] concerns the target Mitogen-activated protein kinase kinase kinase 7 (Homo sapiens) (UniProt O43318). Briefly: Inhibition of recombinant human TAK1 (1 to 303 residues) at 1 uM using casein as substrate incubated for 40 mins in presence of [gamma-33P]-ATP by scintillation counting method relative to control.
Data set [18] concerns the target Dual specificity mitogen-activated protein kinase kinase 4 (Mus musculus) (UniProt P47809). Briefly: Inhibition of recombinant mouse MKK4 (34 to end residues) at 1 uM using unactive JNK1a1 as substrate incubated for 40 mins in presence of [gamma-33P]-ATP by scintillation counting method relative to control.
Data set [19] has as its target PI3K p110 beta/p85 alpha (Homo sapiens) (UniProt P27986+P42338). The data set can be described thus: Inhibition of recombinant human full length PI3K p110beta/p85alpha at 1 uM using phosphatidylinositol-4, 5-bisphosphate as substrate incubated for 40 mins in presence of [gamma-33P]-ATP by scintillation counting method relative to control. The format is protein-complex assay.

This is an account of results in ChEMBL document CHEMBL4406821, “Novel dual inhibitors targeting CDK4 and VEGFR2 synergistically suppressed cancer progression and angiogenesis” (Eur J Med Chem, 2019).

Activity calls are given as the source filed them. The rule behind the calls is not given here.

Mitogen-activated protein kinase kinase kinase 7 (Homo sapiens), sequence (O43318 whole entry, the tested form may be a part): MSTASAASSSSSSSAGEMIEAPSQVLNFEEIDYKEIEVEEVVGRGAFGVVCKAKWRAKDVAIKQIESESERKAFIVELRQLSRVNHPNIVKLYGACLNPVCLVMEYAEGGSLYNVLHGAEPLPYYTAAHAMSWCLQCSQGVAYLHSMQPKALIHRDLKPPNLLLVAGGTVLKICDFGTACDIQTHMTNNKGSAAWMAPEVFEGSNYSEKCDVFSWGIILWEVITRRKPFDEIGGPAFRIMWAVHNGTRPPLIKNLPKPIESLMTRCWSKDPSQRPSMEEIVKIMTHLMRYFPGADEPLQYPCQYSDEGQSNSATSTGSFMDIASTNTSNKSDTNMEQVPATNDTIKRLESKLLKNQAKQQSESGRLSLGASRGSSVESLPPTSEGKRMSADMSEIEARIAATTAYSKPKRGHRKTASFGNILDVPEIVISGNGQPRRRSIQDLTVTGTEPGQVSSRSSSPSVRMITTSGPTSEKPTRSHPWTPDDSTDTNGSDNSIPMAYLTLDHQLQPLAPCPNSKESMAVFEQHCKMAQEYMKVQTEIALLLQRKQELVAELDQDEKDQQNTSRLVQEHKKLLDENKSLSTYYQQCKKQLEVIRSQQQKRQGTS
Proto-oncogene tyrosine-protein kinase receptor Ret (Homo sapiens), sequence (P07949 whole entry): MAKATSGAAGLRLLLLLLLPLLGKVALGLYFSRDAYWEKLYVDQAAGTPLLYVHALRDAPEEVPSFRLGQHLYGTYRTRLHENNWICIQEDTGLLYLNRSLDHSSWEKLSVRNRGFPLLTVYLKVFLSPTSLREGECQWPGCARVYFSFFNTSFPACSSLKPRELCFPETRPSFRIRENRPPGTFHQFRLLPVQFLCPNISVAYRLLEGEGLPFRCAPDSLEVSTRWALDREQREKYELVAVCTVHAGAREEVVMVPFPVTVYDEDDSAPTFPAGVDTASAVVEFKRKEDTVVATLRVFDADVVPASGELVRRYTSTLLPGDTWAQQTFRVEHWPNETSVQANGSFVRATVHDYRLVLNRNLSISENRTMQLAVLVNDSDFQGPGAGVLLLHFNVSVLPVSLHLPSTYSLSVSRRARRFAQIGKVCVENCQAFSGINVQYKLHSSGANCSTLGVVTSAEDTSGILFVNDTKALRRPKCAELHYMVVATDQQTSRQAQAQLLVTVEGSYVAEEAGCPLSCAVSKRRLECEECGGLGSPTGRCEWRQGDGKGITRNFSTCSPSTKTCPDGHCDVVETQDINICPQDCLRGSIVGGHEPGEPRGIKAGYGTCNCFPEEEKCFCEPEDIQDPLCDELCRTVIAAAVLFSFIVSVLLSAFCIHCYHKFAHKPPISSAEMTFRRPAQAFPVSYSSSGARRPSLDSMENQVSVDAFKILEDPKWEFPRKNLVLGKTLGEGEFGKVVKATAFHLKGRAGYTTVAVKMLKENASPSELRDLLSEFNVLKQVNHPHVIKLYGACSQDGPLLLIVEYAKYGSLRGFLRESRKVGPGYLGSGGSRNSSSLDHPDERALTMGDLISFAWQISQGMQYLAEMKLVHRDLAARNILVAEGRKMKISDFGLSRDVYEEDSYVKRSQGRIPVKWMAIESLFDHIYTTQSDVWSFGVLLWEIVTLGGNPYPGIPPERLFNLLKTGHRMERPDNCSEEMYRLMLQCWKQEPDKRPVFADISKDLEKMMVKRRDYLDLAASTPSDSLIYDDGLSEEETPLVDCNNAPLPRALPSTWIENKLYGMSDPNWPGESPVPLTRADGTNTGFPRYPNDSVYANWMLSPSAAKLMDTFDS
Serine/threonine-protein kinase BRSK2 (Homo sapiens), sequence (Q8IWQ3 whole entry): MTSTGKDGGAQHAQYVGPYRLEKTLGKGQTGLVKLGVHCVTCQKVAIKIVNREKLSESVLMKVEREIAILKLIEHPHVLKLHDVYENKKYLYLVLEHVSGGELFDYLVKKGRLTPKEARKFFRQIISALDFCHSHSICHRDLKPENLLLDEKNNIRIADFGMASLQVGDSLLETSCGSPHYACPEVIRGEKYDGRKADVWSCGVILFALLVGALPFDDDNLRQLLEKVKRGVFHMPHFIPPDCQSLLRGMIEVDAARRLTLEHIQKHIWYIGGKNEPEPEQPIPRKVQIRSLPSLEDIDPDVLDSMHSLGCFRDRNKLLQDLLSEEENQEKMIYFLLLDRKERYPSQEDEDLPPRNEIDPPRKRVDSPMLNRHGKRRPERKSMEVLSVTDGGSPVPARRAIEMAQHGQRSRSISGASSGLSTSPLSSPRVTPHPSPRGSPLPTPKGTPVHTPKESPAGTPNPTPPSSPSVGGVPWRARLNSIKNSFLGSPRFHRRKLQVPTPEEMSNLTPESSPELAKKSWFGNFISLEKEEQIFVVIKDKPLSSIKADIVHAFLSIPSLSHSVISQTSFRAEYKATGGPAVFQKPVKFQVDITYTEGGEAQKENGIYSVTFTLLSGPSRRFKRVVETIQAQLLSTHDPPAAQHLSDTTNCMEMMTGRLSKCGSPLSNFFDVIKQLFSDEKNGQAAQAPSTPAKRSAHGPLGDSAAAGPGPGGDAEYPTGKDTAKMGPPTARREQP
Rhodopsin kinase GRK1 (Homo sapiens), sequence (Q15835 whole entry): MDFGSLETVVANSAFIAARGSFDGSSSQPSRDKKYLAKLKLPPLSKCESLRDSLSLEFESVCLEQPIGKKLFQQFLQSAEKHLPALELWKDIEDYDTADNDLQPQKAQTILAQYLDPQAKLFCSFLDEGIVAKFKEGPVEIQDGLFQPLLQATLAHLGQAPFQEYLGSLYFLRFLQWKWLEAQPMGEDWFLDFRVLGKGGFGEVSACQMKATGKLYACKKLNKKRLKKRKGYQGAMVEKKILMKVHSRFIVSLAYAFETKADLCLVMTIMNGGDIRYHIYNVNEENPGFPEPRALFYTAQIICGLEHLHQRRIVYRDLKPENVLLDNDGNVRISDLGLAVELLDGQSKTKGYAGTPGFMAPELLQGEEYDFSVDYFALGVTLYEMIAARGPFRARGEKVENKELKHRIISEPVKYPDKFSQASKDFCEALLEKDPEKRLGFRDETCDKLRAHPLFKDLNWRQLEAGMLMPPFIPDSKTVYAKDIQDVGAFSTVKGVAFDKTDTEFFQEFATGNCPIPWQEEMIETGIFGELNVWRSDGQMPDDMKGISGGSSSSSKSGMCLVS
Tyrosine-protein kinase HCK (Homo sapiens), sequence (P08631 2-526 limits assumed): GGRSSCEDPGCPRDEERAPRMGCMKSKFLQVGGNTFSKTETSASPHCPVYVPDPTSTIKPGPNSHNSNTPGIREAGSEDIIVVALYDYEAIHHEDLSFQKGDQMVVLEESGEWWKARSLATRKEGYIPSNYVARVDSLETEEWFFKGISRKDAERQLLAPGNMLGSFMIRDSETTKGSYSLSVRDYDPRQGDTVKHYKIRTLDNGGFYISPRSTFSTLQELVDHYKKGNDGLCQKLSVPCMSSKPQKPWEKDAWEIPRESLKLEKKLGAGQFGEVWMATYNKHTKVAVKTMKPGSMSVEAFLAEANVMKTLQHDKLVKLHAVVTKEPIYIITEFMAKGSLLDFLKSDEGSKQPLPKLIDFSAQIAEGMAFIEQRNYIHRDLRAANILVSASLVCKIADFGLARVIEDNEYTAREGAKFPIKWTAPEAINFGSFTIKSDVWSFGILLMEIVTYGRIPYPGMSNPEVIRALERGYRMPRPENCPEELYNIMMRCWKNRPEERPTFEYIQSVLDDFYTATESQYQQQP
Dual specificity mitogen-activated protein kinase kinase 4 (Mus musculus), sequence (P47809 whole entry): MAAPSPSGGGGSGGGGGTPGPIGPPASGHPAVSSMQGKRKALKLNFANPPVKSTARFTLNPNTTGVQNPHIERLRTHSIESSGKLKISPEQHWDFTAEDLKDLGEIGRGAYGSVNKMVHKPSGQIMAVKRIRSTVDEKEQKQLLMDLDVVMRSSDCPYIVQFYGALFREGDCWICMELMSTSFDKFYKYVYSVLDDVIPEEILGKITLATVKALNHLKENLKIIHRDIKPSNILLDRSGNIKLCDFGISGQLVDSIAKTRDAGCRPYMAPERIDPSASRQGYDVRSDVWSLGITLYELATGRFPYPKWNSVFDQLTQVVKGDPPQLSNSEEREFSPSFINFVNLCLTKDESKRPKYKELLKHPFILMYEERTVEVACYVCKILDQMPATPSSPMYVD

In the case of `COc1cc2nccc(Oc3ccc(NC(=O)C4(C(=O)Nc5ccc(F)cc5)CC4)cc3)c2cc1OC` [CABOZANTINIB], the inhibition result in the data set with Mus musculus is “Active”.
Turning to `Cc1ccc(NC(=O)C2(C(=O)Nc3ccc(Nc4ncc(F)c(-c5cc(F)c6nc(C)n(C(C)C)c6c5)n4)cc3)CC2)cc1`, the outcome in the data set with HeLa and in the data set on SiHa [11] was Active. Also, the inhibition came out at 0% in data set [1]; 40% in data set [2]; 65% in [3]; 79% in data set [4]; 66% in data set [5]; 13% in data set [6]. Further, the inhibition in data set [9] amounted to 27%; in data set [12], 8%; in data set [13] it was 0%; in data set [14], 54%; in [17], 7%; in data set [18], 12%. Also, in data set [19], the inhibition came out at 12%. Further, in the data set on SiHa [7], the TGI result was “Active”. In addition, the inhibition result in the data set on SiHa [8] was “Active”. In addition, the AUC(0-inf) in data set [10] came out at 11000 ng·h/mL. Also, the peak level in data set [15] (Cmax) was 1000 ng/mL. Besides, in data set [16], the Activity result was “Non-Toxic”.
